In ChEMBL document CHEMBL1649157, “Intracellular activity of antibiotics against Staphylococcus aureus in a mouse peritonitis model” (Antimicrob Agents Chemother, 2009):
The source made the active and inactive calls. No cut-off for these calls is given here.

Legend:
Staphylococcus aureus [1] = experiment: Antibacterial activity against Staphylococcus aureus E19977 infected in NMRI mouse assessed as log reduction in intracellular bacterial cfu in peritoneum at 60 mg/kg, sc administered 2 hrs after infection evry 8 hrs as three-dose regimen measured after 19 hrs; type: functional, organism-based; set-up: dose 60 mg/kg
Outline: (§1)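 NMRI mice were infected i.p. and given one or three doses (every 8 h), starting 2 h post-inoculation, at 200 mg/kg or 60 mg/kg, four mice per group. Peritoneal washes were sampled over 19 h of treatment. Total, extracellular and intracellular CFU/ml (lysostaphin separation) were compared with the pretreatment level; mean ± range, n = 2. Untreated controls were sampled only at 6 h of infection.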

Staphylococcus aureus [2] = experiment: Antibacterial activity against Staphylococcus aureus E19977 infected in NMRI mouse assessed as log reduction in intracellular bacterial cfu in peritoneum at 60 mg/kg, sc administered as single dose 2 hrs after infection measured within 4 hrs; type: functional, organism-based; set-up: dose 60 mg/kg; outline: as §1
Staphylococcus aureus [3] = experiment: Antibacterial activity against Staphylococcus aureus E19977 infected in NMRI mouse assessed as log reduction in bacterial cfu in peritoneum at 60 mg/kg, sc administered as single dose 2 hrs after infection measured upto 19 hrs; type: functional, organism-based; set-up: dose 60 mg/kg; outline: as §1
Staphylococcus aureus [4] = experiment: Antibacterial activity against Staphylococcus aureus E19977 infected in NMRI mouse assessed as log reduction in intracellular bacterial cfu in peritoneum at 60 mg/kg, sc administered as single dose 2 hrs after infection measured upto 19 hrs; type: functional, organism-based; set-up: dose 60 mg/kg; outline: as §1
Staphylococcus aureus [5] = experiment: Antibacterial activity against Staphylococcus aureus E19977 infected in NMRI mouse assessed as log reduction in extracellular bacterial cfu in peritoneum at 60 mg/kg, sc administered as single dose 2 hrs after infection measured upto 19 hrs; type: functional, organism-based; set-up: dose 60 mg/kg; outline: as §1
Staphylococcus aureus [6] = experiment: Bactericidal activity against Staphylococcus aureus E19977 assessed as log reduction in cfu at 2 mg/liter after 12 hrs by time-kill study; type: functional
Outline: (§2)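 Clinical bacteremia isolate (penicillin-resistant, methicillin-susceptible). Exponential-phase bacteria were placed in an in vitro kinetic model that simulates drug elimination without changing the inoculum. The starting drug level matched the human free peak serum concentration after a single dose, with simulated human elimination half-life. Samples were taken at 0, 2, 4, 6, 8, 12 and 24 h, with growth controls in each run.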

Staphylococcus aureus [7] = experiment: Bactericidal activity against Staphylococcus aureus E19977 assessed as log reduction in cfu at 2 mg/liter upto 24 hrs by time-kill study; type: functional; outline: as §2
Staphylococcus aureus [8] = experiment: Bactericidal activity against Staphylococcus aureus E19977 assessed as log reduction in cfu at 1.5 mg/liter upto 24 hrs by time-kill study; type: functional; settings: in the assay text read “2.0 mg/liter” for “1.5 mg/liter”; outline: as §2
Staphylococcus aureus [9] = experiment: Bactericidal activity against Staphylococcus aureus E19977 assessed as log reduction in cfu at 20 mg/liter upto 24 hrs by time-kill study; type: functional
Outline: (§3)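 In vitro kinetic model: exponential-phase bacteria at a final 10^6.3 CFU/ml were exposed to a starting concentration set to the human free peak level. Elimination followed the simulated human half-life. Samples were taken at 0, 2, 4, 6, 8, 12 and 24 h and counted on 5% blood agar (detection limit 25 CFU/ml). Growth controls were included; n = 2.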

Staphylococcus aureus [10] = experiment: Bactericidal activity against Staphylococcus aureus E19977 assessed as log reduction in cfu at 9 mg/liter after 24 hrs by time-kill study; type: functional, organism-based
Outline: (§4)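 In vitro kinetic model simulating antibiotic elimination without inoculum change. Exponential-phase E19977 was added at a final 10^6.3 CFU/ml. Starting drug concentration matched the human free peak, with the human half-life simulated. Samples were plated on 5% blood agar at 0, 2, 4, 6, 8, 12 and 24 h, with growth controls in each run. Results are shown as mean and range, n = 2.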

Staphylococcus aureus [11] = experiment: Bactericidal activity against Staphylococcus aureus E19977 assessed as log reduction in cfu at 2 mg/liter after 24 hrs by time-kill study; type: functional, organism-based; outline: as §4
Staphylococcus aureus [12] = experiment: Bactericidal activity against Staphylococcus aureus E19977 assessed as log reduction in cfu at 1.5 mg/liter after 24 hrs by time-kill study; type: functional, organism-based; outline: as §4
Staphylococcus aureus [13] = experiment: Bactericidal activity against Staphylococcus aureus E19977 assessed as log reduction in cfu at 20 mg/liter after 24 hrs by time-kill study; type: functional, organism-based; outline: as §4
Staphylococcus aureus [14] = experiment: Bactericidal activity against Staphylococcus aureus E19977 assessed as log reduction in cfu at 0.5 mg/liter after 24 hrs by time-kill study; type: functional, organism-based; outline: as §4
Staphylococcus aureus [15] = experiment: Antibacterial activity against Staphylococcus aureus E19977 infected in NMRI mouse assessed as log reduction in bacterial cfu in peritoneum at 10 mg/kg, sc administered 2 hrs after infection measured after 4 hrs; type: functional, organism-based; set-up: dose 10 mg/kg
Outline: (§5)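 Outbred female NMRI mice (25 to 30 g) received 0.5 ml of 10^7.7 CFU/ml inoculum in 5% mucin i.p. A single dose was given 2 h post-challenge, and mice were sampled 4 h later by 2.0 ml saline peritoneal wash, pooling two mice. Extracellular and intracellular fractions were separated by 300 × g centrifugation, lysostaphin, four HBSS washes and water lysis. Counts on blood agar; median of n = 8.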

Staphylococcus aureus [16] = experiment: Antibacterial activity against Staphylococcus aureus E19977 infected in NMRI mouse assessed as log reduction in intracellular bacterial cfu in peritoneum at 10 mg/kg, sc administered 2 hrs after infection measured after 4 hrs; type: functional, organism-based; set-up: dose 10 mg/kg; outline: as §5
Staphylococcus aureus [17] = experiment: Antibacterial activity against Staphylococcus aureus E19977 infected in NMRI mouse assessed as log reduction in extracellular bacterial cfu in peritoneum at 10 mg/kg, sc administered 2 hrs after infection measured after 4 hrs; type: functional, organism-based; set-up: dose 10 mg/kg; outline: as §5
Staphylococcus aureus [18] = experiment: Antibacterial activity against Staphylococcus aureus E19977 infected in NMRI mouse assessed as log reduction in bacterial cfu in peritoneum at 10 mg/kg, sc administered as single dose 1 hr after infection measured after 4 hrs; type: functional, organism-based; set-up: dose 10 mg/kg
Outline: (§6)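 NMRI mice were infected i.p. with S. aureus E19977 in 5% mucin. A single dose (60 mg/kg or 10 mg/kg) was given 1, 2 or 3 h after inoculation, four mice per group. Peritoneal wash was sampled after 4 h of treatment and separated into total, extracellular and intracellular counts by lysostaphin/centrifugation. Δlog10 CFU/ml was calculated against vehicle-treated mice infected for the same time (5, 6 or 7 h).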

Staphylococcus aureus [19] = experiment: Antibacterial activity against Staphylococcus aureus E19977 infected in NMRI mouse assessed as log reduction in bacterial cfu in peritoneum at 10 mg/kg, sc administered as single dose 2 hrs after infection measured after 4 hrs; type: functional, organism-based; set-up: dose 10 mg/kg; outline: as §6
Staphylococcus aureus [20] = experiment: Antibacterial activity against Staphylococcus aureus E19977 infected in NMRI mouse assessed as log reduction in bacterial cfu in peritoneum at 10 mg/kg, sc administered as single dose 3 hrs after infection measured after 4 hrs; type: functional, organism-based; set-up: dose 10 mg/kg; outline: as §6
Staphylococcus aureus [21] = experiment: Antibacterial activity against Staphylococcus aureus E19977 infected in NMRI mouse assessed as log reduction in intracellular bacterial cfu in peritoneum at 10 mg/kg, sc administered as single dose 1 hr after infection measured after 4 hrs; type: functional, organism-based; set-up: dose 10 mg/kg; outline: as §6
Staphylococcus aureus [22] = experiment: Antibacterial activity against Staphylococcus aureus E19977 infected in NMRI mouse assessed as log reduction in intracellular bacterial cfu in peritoneum at 10 mg/kg, sc administered as single dose 2 hrs after infection measured after 4 hrs; type: functional, organism-based; set-up: dose 10 mg/kg; outline: as §6
Staphylococcus aureus [23] = experiment: Antibacterial activity against Staphylococcus aureus E19977 infected in NMRI mouse assessed as log reduction in intracellular bacterial cfu in peritoneum at 10 mg/kg, sc administered as single dose 3 hrs after infection measured after 4 hrs; type: functional, organism-based; set-up: dose 10 mg/kg; outline: as §6
Staphylococcus aureus [24] = experiment: Antibacterial activity against Staphylococcus aureus E19977 infected in NMRI mouse assessed as log reduction in extracellular bacterial cfu in peritoneum at 10 mg/kg, sc administered as single dose 1 hr after infection measured after 4 hrs; type: functional, organism-based; set-up: dose 10 mg/kg; outline: as §6
Staphylococcus aureus [25] = experiment: Antibacterial activity against Staphylococcus aureus E19977 infected in NMRI mouse assessed as log reduction in extracellular bacterial cfu in peritoneum at 10 mg/kg, sc administered as single dose 2 hrs after infection measured after 4 hrs; type: functional, organism-based; set-up: dose 10 mg/kg; outline: as §6
Staphylococcus aureus [26] = experiment: Antibacterial activity against Staphylococcus aureus E19977 infected in NMRI mouse assessed as log reduction in extracellular bacterial cfu in peritoneum at 10 mg/kg, sc administered as single dose 3 hrs after infection measured after 4 hrs; type: functional, organism-based; set-up: dose 10 mg/kg; outline: as §6
Staphylococcus aureus [27] = experiment: Antibacterial activity against Staphylococcus aureus E19977 by Etest; type: functional
Serum [28] = experiment: Protein binding in human serum at 600 mg, po; type: ADME, organism-based; settings: in vivo
Homo sapiens [29] = experiment: Cmax in human at 240 mg, im; type: ADME, organism-based; set-up: dose 240 mg, route […]; settings: in vivo
Serum [30] = experiment: Protein binding in human serum at 240 mg, im; type: ADME, cell-free
Homo sapiens [31] = experiment: Half life in human at 240 mg, im; type: ADME, organism-based; settings: in vivo
Staphylococcus aureus [32] = experiment: Bactericidal activity against Staphylococcus aureus E19977 assessed as log reduction in cfu at 9 mg/liter upto 24 hrs by time-kill study; type: functional, organism-based; outline: as §3

## CO[C@H]1/C=C/O[C@@]2(C)Oc3c(C)c(O)c4c(O)c(c(/C=N/N5CCN(C)CC5)c(O)c4c3C2=O)NC(=O)/C(C)=C\C=C\[C@H](C)[C@H](O)[C@@H](C)[C@@H](O)[C@@H](C)[C@H](OC(C)=O)[C@@H]1C [RIFAMPIN]
Staphylococcus aureus [1]
  Activity: inactive
Staphylococcus aureus [2]
  Activity: inactive
Staphylococcus aureus [3]
  Activity: inactive
Staphylococcus aureus [4]
  Activity: inactive
Staphylococcus aureus [5]
  Activity: inactive
Staphylococcus aureus [6]
  FC: 2
Staphylococcus aureus [7]
  FC: 2
Staphylococcus aureus [8]
  FC: 2
Staphylococcus aureus [9]
  FC: >2
Staphylococcus aureus [10]
  Activity: inactive
Staphylococcus aureus [11]
  Activity: inactive
Staphylococcus aureus [12]
  Activity: inactive
Staphylococcus aureus [13]
  Activity: inactive
Staphylococcus aureus [14]
  Activity: inactive
Staphylococcus aureus [15]
  Activity: Active
Staphylococcus aureus [16]
  Activity: Active
Staphylococcus aureus [17]
  Activity: inactive
Staphylococcus aureus [18]
  Activity: Active
Staphylococcus aureus [19]
  Activity: inactive
Staphylococcus aureus [20]
  Activity: inactive
Staphylococcus aureus [21]
  Activity: Active
Staphylococcus aureus [22]
  Activity: inactive
Staphylococcus aureus [23]
  Activity: inactive
Staphylococcus aureus [24]
  Activity: Active
Staphylococcus aureus [25]
  Activity: inactive
Staphylococcus aureus [26]
  Activity: inactive
Staphylococcus aureus [27]
  MIC: < 0.016 µg/mL
Serum [28]
  Activity: 80%

## GENTAMICIN [listing 1 of 2 here]
Homo sapiens [29]
  Cmax: 10000 ng/mL
Serum [30]
  Activity: 10%
Homo sapiens [31]
  t1/2: 2 h

## GENTAMICIN [listing 2 of 2 here]
Staphylococcus aureus [32]
  FC: 4
Staphylococcus aureus [9]
  FC: > 2
Staphylococcus aureus [10]
  Activity: inactive
Staphylococcus aureus [11]
  Activity: inactive
Staphylococcus aureus [12]
  Activity: inactive
Staphylococcus aureus [13]
  Activity: inactive
Staphylococcus aureus [14]
  Activity: inactive
Staphylococcus aureus [15]
  Activity: inactive
Staphylococcus aureus [16]
  Activity: inactive
Staphylococcus aureus [17]
  Activity: inactive
Staphylococcus aureus [27]
  MIC: 0.38 µg/mL
